Data on 13 molecules can be found in ChEMBL document CHEMBL1140119, “Heteroarylnitrones as drugs for neurodegenerative diseases: synthesis, neuroprotective properties, and free radical scavenger properties” (J Med Chem, 2008).

Active and inactive are the calls of the source. No cut-off for these calls is given here.

Data set [1] can be described thus: Permeability across porcine brain lipid coated polyvinylidene fluoride membrane by PAMPA. Format: ADME. The following applies: pig, read-out: permeability. The method, boiled down:
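PAMPA-BBB assay. Filter of the donor plate (PVDF, 0.45 µm) coated with porcine brain lipid in dodecane (20 mg/mL). Compounds at 1 mg/mL in PBS/ethanol (9:1), filtered, placed in donor wells; acceptor wells held PBS/ethanol (9:1). Sandwich left 120 min at 25 °C, acceptor concentration measured by UV. Four wells per sample, at least three runs, mean ± SD.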
For orientation: In PAMPA a lipid-coated filter parts donor from acceptor wells.

In data set [2] the test system is J774. In words: Cytotoxicity against mouse J774 cells after 48 hrs by MTT assay. The format is cell-based. To be noted: J774, 48 h. In a few lines:
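J774 murine macrophages seeded at 1 × 10^5 cells/well and left 48 h at 37 °C in 5% CO2 to attach. Exposed to compounds at 50-500 µM for 48 h. MTT 0.2 mg/mL final for 3 h, formazan dissolved in DMSO, absorbance at 560 nm. IC50 is the concentration reducing control absorbance by 50%, averaged over two experiments.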

Data set [3] has as its system SH-SY5Y. Put plainly: Neuroprotective activity against human SH-SY5Y cells assessed as inhibition of H2O2-induced cellular damage at 10 uM after 24 hrs relative to control. The format is functional. Also on record: scale not given: the % may be the effect or the level left. In a few lines: (§1)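 SH-SY5Y cells (passages 3-16, MEM with 10% FBS, 37 °C, 5% CO2) seeded at 10^4 cells/well. Pretreated with compound at 10 µM for 1 h, then 100 µM H2O2 for 24 h; NAC 5 mM as positive control. Viability from LDH released into the medium. Difference relative to H2O2-only cells, normalized; neuroprotection computed from basal values. Triplicate, mean ± SD.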

The nature of data set [4]: Antioxidant activity assessed as peroxyl free radical scavenging activity by ORAC-fluorescence assay relative to alpha-phenyl-N-tert-butylnitrone. The format is functional. In a few lines:
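Peroxyl scavenging by fluorescein ORAC at 60 °C in 75 mM phosphate buffer pH 7.4. Compounds at 10-1000 µM final with fluorescein 70 nM final; 30 s preincubation, then AAPH 12 mM final. Fluorescence (ex 490/em 515) read every minute for 12 min. Net AUC versus blank regressed on concentration and expressed as µmol PBN equivalents per µmol sample. Duplicates, at least three independent assays.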

For data set [5], the system named is SH-SY5Y. Put plainly: Neuroprotective activity against human SH-SY5Y cells assessed as inhibition of H2O2-induced cellular damage at 10 uM dosed 1 hr prior to H2O2 challenge after 24 hrs relative to control. Format: functional. Also on record: scale not given: the % may be the effect or the level left. In a few lines:
as §1

The subject of data set [6] is Radical scavenging activity. In words: Antioxidant activity assessed as reduction of DPPH radical scavenging activity at 0.1 mM. The format is functional. More on the design: scale not given: the % may be the effect or the level left. In a few lines: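 DPPH reduction in ethanol. Test compound and DPPH both 0.1 mM final, preincubated 5 min at 37 °C, absorbance read at 520 nm. Reduction percentage = 100[(A0 − Ac)/A0], with A0 the untreated DPPH absorbance.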

Data set [7] deals with J774. In words: Cytotoxicity against mouse J774 cells at 10 uM after 48 hrs by MTT assay. The format is cell-based. To be noted: j774, 48 h. (In general: Tetrazolium assays rely on reduction of a dye to a coloured formazan, in cell work by metabolically active cells.)
Data set [8] relates to SH-SY5Y. In words: Neuroprotective activity against human SH-SY5Y cells assessed as inhibition of H2O2-induced cellular damage at 1 uM dosed 1 hr prior to H2O2 challenge after 24 hrs relative to control. Format: functional. More on the design: scale not given: the % may be the effect or the level left. The method, boiled down: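 SH-SY5Y neuroblastoma cells given compound at 1 µM 1 h before a 100 µM H2O2 challenge and then incubated 24 h. Viability measured as LDH activity and compared with H2O2-only cells; NAC 5 mM used as positive control. Three independent experiments, mean ± SD.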

The next data set is filed under the species Homo sapiens. In words: Neuroprotective activity against oxidative stress-induced cell death in human neuroblastoma cells. Format: functional, cell-based.
Data set [9] concerns Radical scavenging activity. Put plainly: Antioxidant activity assessed as reduction of DPPH radical scavenging activity at 10 mM. Format: functional. Also on record: scale not given: the % may be the effect or the level left. (DPPH is a stable violet radical that fades when it is reduced.)

As for `CC(C)(C)c1cc(-c2nsc(/C=[N+](\[O-])C(C)(C)C)n2)cc(C(C)(C)C)c1O`, in [1], the Papp was 4.5 ×10⁻⁶ cm/s. The IC50 (usually the point on the concentration scale where inhibition reaches its midpoint) in the data set on J774 [2] was over 400 µM. Besides, the Activity in the data set with SH-SY5Y [3] is 25.2%; in the data set on SH-SY5Y [5] it was 46%; in [6], 40%; in the data set with J774 [7] it was “Non-toxic”; in the data set with SH-SY5Y [8], 20%. Moreover, the PBN equivalents in [4] was 6.
Take `COc1ccc(-c2nsc(/C=[N+](\[O-])C(C)(C)C)n2)cc1`: the Papp in data set [1] came to 12.5 ×10⁻⁶ cm/s. Also, the IC50 in the data set with J774 [2] was over 400 µM. Besides, the Activity in the data set with SH-SY5Y [3] is 25%; with SH-SY5Y [5] it was 46%; in [6], 10%; with J774 [7] it was “Non-toxic”. Also, the PBN equivalents in [4] came to 7.
`CC(C)(C)/[N+]([O-])=C/c1c(-c2ccccc2)no[n+]1[O-]`: the midpoint of inhibition with J774 [2], the IC50, lay at 100 µM. Also, the Activity in the data set on SH-SY5Y [3] was 0%; in data set [6] it was 0%; in the data set with J774 [7] it was “Non-toxic”. For the same molecule, the result in the data set listed under Homo sapiens was inactive. For the same molecule, in data set [4], the PBN equivalents was 6.
In turn, `CC(C)(C)/[N+]([O-])=C/c1ccccc1` returned an IC50 with J774 [2] of over 400 µM. The Activity was found to be 20.6% in the data set on SH-SY5Y [3], 37% with SH-SY5Y [5], 0% in [6] and 20% in data set [9]. For the same molecule, the PBN equivalents in data set [4] came to 1.
In the data set on J774 [2], `Cc1c(/C=[N+](\[O-])C(C)(C)C)no[n+]1[O-]` returned an IC50 of over 400 µM. The Activity is 23% with SH-SY5Y [3], 42% in the data set with SH-SY5Y [5], 8% in data set [6] and “Non-toxic” in the data set on J774 [7]. Moreover, in [4], the PBN equivalents is 2.5.
As to `[O-]/[N+](=C\c1nc(-c2ccccc2)ns1)C1CCCCC1`, the midpoint of inhibition with J774 [2], the IC50, lay at 100 µM. The Activity with SH-SY5Y [3] was 23.6%; in the data set on SH-SY5Y [5] it was 43%; in [6], 11%; in the data set with J774 [7] it was “Non-toxic”. Further, in data set [4], the PBN equivalents was 4.6.
Take `Cc1nnsc1/C=[N+](\[O-])C(C)(C)C`: the IC50 in the data set on J774 [2] was over 400 µM. Further, the Activity is 0% in the data set on SH-SY5Y [3], 0% in data set [6] and “Non-toxic” in the data set on J774 [7]. Also, the outcome in the data set filed under Homo sapiens was inactive.
Molecule `CC(C)(C)/[N+]([O-])=C/c1nsc(-c2ccccc2)n1` gave an IC50 with J774 [2] of over 400 µM. For the same molecule, the Activity with SH-SY5Y [3] is 20%; with SH-SY5Y [5] it was 36%; in data set [6] it was 41%; in the data set with J774 [7] it was “Non-toxic”. Further, in data set [4], the PBN equivalents was 2.
Regarding `CC(C)(C)/[N+]([O-])=C/c1nc(-c2ccc(Cl)cc2)ns1`, in the data set on J774 [2], 200 µM corresponded to half-maximal inhibition (IC50). Moreover, the Activity in the data set on SH-SY5Y [3] is 19.1%; with SH-SY5Y [5] it was 34%; in data set [6] it was 0%; in the data set on J774 [7], “Non-toxic”. Also, the PBN equivalents in data set [4] came out at 1.5.
Molecule `CCOC(=O)c1snnc1/C=[N+](\[O-])C(C)(C)C` showed an IC50 in the data set with J774 [2] of over 400 µM. Also, the figures for the Activity (in the data set with SH-SY5Y [3]; in data set [6]; in the data set on J774 [7]) were 0%, 0% and “Non-toxic”, respectively. In addition, in the data set filed under Homo sapiens, the result was inactive.
`CC(C)(C)/[N+]([O-])=C/c1nc(-c2ccccc2)ns1`: the IC50 with J774 [2] was over 400 µM. Further, the Activity in the data set on SH-SY5Y [3] was 20.7%; in the data set with SH-SY5Y [5] it was 38%; in data set [6] it was 0%; with J774 [7], “Non-toxic”. In addition, in [4], the PBN equivalents turned out to be 5.5.
In the data set with J774 [2], `[O-]/[N+](=C\c1nc(-c2ccccc2)ns1)Cc1ccccc1` yielded an IC50 of 240 µM. Further, the Activity was 18.1% in the data set on SH-SY5Y [3], 33% with SH-SY5Y [5], 0% in [6] and “Non-toxic” with J774 [7]. In addition, in [4], the PBN equivalents was 3.5.
In the data set on J774 [2], `CC(C)(C)/[N+]([O-])=C/c1ccc2no[n+]([O-])c2c1` gave an IC50 of 150 µM. Besides, the Activity in the data set with SH-SY5Y [3] is 13.4%; in the data set with SH-SY5Y [5], 24%; in data set [6], 17%; in the data set with J774 [7] it was “Non-toxic”. Further, the PBN equivalents in data set [4] was determined as 16.5.
